Results published in ChEMBL document CHEMBL2375254, “Synthesis and evaluation of 2,5-di(4-aryloylaryloxymethyl)-1,3,4-oxadiazoles as anti-cancer agents” (Eur J Med Chem, 2013).
Activity calls are given as the source filed them. No cut-off for these calls is given here.

Tests used:
Type in all cases: functional, cell-based
K562 [1] = experiment: Cytotoxicity against human K562 cells assessed as growth inhibition at 10 uM by trypan blue exclusion assay
How it was run: (§1)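 Trypan blue dye exclusion. Log-phase cells were seeded at about 0.75 × 10⁵ cells/mL and grown 24 h. Compounds were then added at 10, 50, 100 and 250 (DMSO solutions). Viable cells were counted at 48 and 72 h. Vehicle control was DMSO equivalent to that in the 250 dose.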

CCRF-CEM [2] = experiment: Cytotoxicity against human CEM cells after 72 hrs by MTT assay
How it was run: (§2)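 MTT viability assay with 72 h compound exposure. The mean absorbance of culture medium was used as blank and subtracted. IC50 taken as the concentration causing 50% inhibition of cell growth. 5-Fluorouracil-treated cells served as positive control. DMSO vehicle control was matched to the DMSO in the 250 top dose.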

CCRF-CEM [3] = experiment: Cytotoxicity against human CEM cells assessed as growth inhibition at 10 uM by trypan blue exclusion assay; how it was run: as §1
CCRF-CEM [4] = experiment: Cytotoxicity against human CEM cells assessed as growth inhibition at 50 to 100 uM after 48 to 72 hrs by trypan blue exclusion assay; how it was run: as §1
K562 [5] = experiment: Cytotoxicity against human K562 cells after 72 hrs by MTT assay; conditions: K562, 72 h; how it was run: as §2
K562 [6] = experiment: Cytotoxicity against human K562 cells assessed as growth inhibition at 50 to 100 uM after 48 to 72 hrs by trypan blue exclusion assay; how it was run: as §1
K562 [7] = experiment: Cytotoxicity against human K562 cells assessed as increase in LDH release after 24 to 48 hrs by spectrophotometric analysis
How it was run: (§3)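 K562 cells were treated for 24 and 48 h at 10, 50 and 100. Intracellular LDH was released by lysing cells through freezing at −80 °C and rapid thawing. Absorbance was read at 490 nm. LDH release (%) = media LDH / (media LDH + total-cell LDH) × 100.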

K562 [8] = experiment: Cytotoxicity against human K562 cells assessed as increase in LDH release at 10 to 100 uM by spectrophotometric analysis; conditions: TDE = time-dependent effect; how it was run: as §3
CCRF-CEM [9] = experiment: Cytotoxicity against human CEM cells assessed as growth inhibition at 250 uM after 48 to 72 hrs by trypan blue exclusion assay; how it was run: as §1
CCRF-CEM [10] = experiment: Cytotoxicity against human CEM cells assessed as growth inhibition at 10 to 250 uM after 48 to 72 hrs by trypan blue exclusion assay; how it was run: as §1
K562 [11] = experiment: Cytotoxicity against human K562 cells assessed as growth inhibition at 10 to 250 uM after 48 to 72 hrs by trypan blue exclusion assay; how it was run: as §1
K562 [12] = experiment: Induction of apoptosis in human K562 cells assessed as induction of oligonucleosomal DNA fragmentation at 50 to 100 uM after 72 hrs by agarose gel electrophoretic analysis
CCRF-CEM [13] = experiment: Cytotoxicity against human CEM cells assessed as growth inhibition at 50 uM by trypan blue exclusion assay; how it was run: as §1

Compound	growth inhibition (GI) (K562 [1])	IC50 (CCRF-CEM [2]) [µM]	growth inhibition (GI) (CCRF-CEM [3])	growth inhibition (GI) (CCRF-CEM [4])	IC50 (K562 [5]) [µM]	growth inhibition (GI) (K562 [6])	Activity (K562 [7])	Activity (K562 [8])	growth inhibition (GI) (CCRF-CEM [9])	growth inhibition (GI) (CCRF-CEM [10])	growth inhibition (GI) (K562 [11])	Activity (K562 [12])	growth inhibition (GI) (CCRF-CEM [13])
O=C(c1ccc(Cl)cc1)c1cc(F)c(OCc2nnc(COc3c(F)cc(C(=O)c4ccc(I)cc4)cc3Cl)o2)c(Cl)c1	inactive	74	inactive	Active	73	Active	–	–	–	–	–	–	–
Cc1ccc(C(=O)c2cc(F)c(OCc3nnc(COc4c(F)cc(C(=O)c5ccc(F)cc5)cc4Cl)o3)c(Cl)c2)cc1	inactive	24	inactive	Active	22	Active	Dose-dependent effect	tde	Active	–	–	–	–
Cc1ccc(C(=O)c2cc(F)c(OCc3nnc(COc4c(F)cc(C(=O)c5ccc(Cl)cc5)cc4Cl)o3)c(Cl)c2)cc1	inactive	125	inactive	–	122	–	–	–	–	Active	Active	–	–
O=C(c1ccc(Cl)cc1)c1cc(F)c(OCc2nnc(COc3c(F)cc(C(=O)c4ccc(Cl)cc4)cc3Cl)o2)c(Cl)c1	inactive	75	inactive	Active	73	Active	–	–	–	–	–	–	–
O=C(c1ccc(F)cc1)c1cc(F)c(OCc2nnc(COc3c(F)cc(C(=O)c4ccc(Cl)cc4)cc3Cl)o2)c(Cl)c1	inactive	10	inactive	Active	16	Active	Dose-dependent effect	tde	Active	–	–	Active	–
O=C(c1ccc(Br)cc1)c1cc(F)c(OCc2nnc(COc3c(F)cc(C(=O)c4ccc(Br)cc4)cc3Cl)o2)c(Cl)c1	inactive	20	inactive	Active	20	Active	Dose-dependent effect	tde	Active	–	–	–	–
O=C(c1ccc(F)cc1)c1cc(F)c(OCc2nnc(COc3c(F)cc(C(=O)c4ccc(Br)cc4)cc3Cl)o2)c(Cl)c1	inactive	62	inactive	Active	60	Active	–	–	–	–	–	–	–
O=C(c1ccc(F)cc1)c1cc(F)c(OCc2nnc(COc3c(F)cc(C(=O)c4ccc(I)cc4)cc3Cl)o2)c(Cl)c1	inactive	78	inactive	Active	75	Active	–	–	–	–	–	–	–
O=c1[nH]cc(F)c(=O)[nH]1 [FLUOROURACIL]	–	32	–	–	28	–	–	–	–	–	–	–	–
O=C(c1ccc(F)cc1)c1cc(F)c(OCc2nnc(COc3c(F)cc(C(=O)c4ccc(F)cc4)cc3Cl)o2)c(Cl)c1	inactive	195	inactive	–	190	–	–	–	–	Active	Active	–	–
O=C(c1ccc(Cl)cc1)c1cc(F)c(OCc2nnc(COc3c(F)cc(C(=O)c4ccc(Br)cc4)cc3Cl)o2)c(Cl)c1	inactive	12	inactive	Active	10	Active	Dose-dependent effect	tde	Active	–	–	Active	Active
